Consider 1 compound from ChEMBL document CHEMBL3259808, “Optimization of antitrypanosomatid agents: identification of nonmutagenic drug candidates with in vivo activity” (J Med Chem, 2014).

Series [1] can be described thus: Stability of the compound in aqueous solution assessed as compound remaining at 1 mM at 37 degC after 1 hr by TLC analysis in presence of rat liver microsomal fraction. As to conditions: microsomes, 1000 µM. In short, it runs like this: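 Rat liver cytosolic (100 000g supernatant) and microsomal (100 000g pellet, washed and resuspended in Tris·HCl) fractions, fresh or stored at −80 °C; protein measured by BCA. Compound incubated with the fraction 1 h at 37 °C and analysed by TLC of extracts.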

The test system of series [2] is Trypanosoma cruzi. Description: Antitrypanosomal activity against Trypanosoma cruzi CL Brener infected in BALB/c mouse assessed as mouse survival at 214 umol/kg/day, po for 14 days administered in cholesterol/surfactant/phosphate buffer measured up to 60 days relative to control. In kind it is functional. In short, it runs like this:
(§1)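 Infected male BALB/c mice (30 days old, 25–30 g) were gavaged daily from day 6 postinfection for 14 days. Vehicle was a microemulsion of 10% cholesterol, 10% surfactant (soya phosphatidylcholine/sodium oleate/polyoxyl-40 hydrogenated castor oil) and 80% phosphate buffer pH 7.4. n = 7/group, with vehicle controls. Tail-vein parasitemia was taken weekly for 60 days and mortality recorded.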

Series [3] concerns Salmonella typhimurium. In words: Mutagenic activity in Salmonella typhimurium TA1535 at 3.09 to 250 ug/plate by Ames test in presence of mouse liver S9 fraction. In kind it is toxicity, organism-based. As to conditions: salmonella enterica subsp. enterica serovar typhimurium. In short, it runs like this: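 Plate-incorporation Ames test on minimal glucose agar with 500 μL Aroclor-treated mouse liver S9 added. DMSO solutions were tested at five consecutive 3-fold dilutions from the highest non-toxic dose, in triplicate, with a DMSO negative control. Revertants were counted manually; a compound was scored mutagenic when revertants were at least twice the negative control for two or more consecutive doses.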

Series [4] can be described thus: Selectivity index, ratio of IC50 for human RBC to IC50 for Trypanosoma cruzi Sylvio X-10 amastigotes. In short, it runs like this:
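Hemolysis: washed human erythrocytes (2% w/v in PBS) incubated 24 h at 37 °C with compound at final 50, 100 and 200 μM. Ten replicates per concentration. Hemoglobin release read at 405 nm against water lysis as 100%; amphotericin B 1.5 μM was the positive control. SI = IC50 red cells / parasite IC50 (Sylvio X-10 amastigotes or Tulahuen 2 epimastigotes).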

Series [5] in a line: Stability of the compound in aqueous solution assessed as compound remaining at 1 mM at pH 7.4 after 1 hr by TLC analysis. In kind it is physicochemical. The note with it: aqueous solution, pH 7.4; read-out: Stability. In short, it runs like this:
(§2)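 DMSO stocks diluted to final 1 mM in KCl·HCl pH 1.0, citrate pH 6.0, Tris·HCl pH 7.4 or borax·HCl pH 9.0 buffer. Incubated 1 h at 37 °C, then ethyl acetate extracts checked by TLC for decomposition products.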

In another series the test system is Mus musculus. Description: Toxicity in BALB/c mouse assessed as mortality at 100 mg/kg/day, po for 14 days. The series is classed as organism-based. The arrangement: route oral. As to conditions: in vivo, 336 h. In short, it runs like this: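 Uninfected female BALB/c mice (n = 2/group) received intragastric gavage daily for 14 days in saline/Tween 80 (4:1). They were weighed and monitored daily, then sacrificed for macroscopic necropsy of organs.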

Series [6] has as its system Salmonella typhimurium. Description: Mutagenic activity in Salmonella typhimurium TA1535 at 3.09 to 250 ug/plate by Ames test. In kind it is toxicity, organism-based. As to conditions: salmonella enterica subsp. enterica serovar typhimurium. In short, it runs like this: (§3)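 Direct plate incubation on minimal glucose agar (Vogel-Bonner E). Compound toxicity to the bacteria was checked first. DMSO solutions were tested at five consecutive 3-fold dilutions, starting from the highest non-toxic dose, in triplicate, without metabolic activation. DMSO served as negative control. Revertants were counted manually; mutagenic = revertants at least double the negative control at two or more consecutive doses.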

Series [7] concerns Trypanosoma cruzi. Description: Antitrypanosomal activity against Trypanosoma cruzi Tulahuen 2 epimastigotes assessed as growth inhibition after 5 days. In kind it is functional, organism-based. The note with it: Trypanosoma cruzi, Tulahuen 2, 120 h. In short, it runs like this: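 Epimastigotes were grown axenically at 28 °C in BHI-tryptose with 5% FBS and seeded from a 5–7 day culture at 1 × 10⁶ cells/mL. Drug from a DMSO stock was added (final DMSO ≤0.4%; the control contained 0.4% DMSO). Duplicates were run. A600 was read at day 5, and % inhibition was calculated relative to day-0 and control readings. IC50 = concentration that halves the absorbance ratio.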

Series [8] is described as follows: Selectivity index, ratio of IC50 for African green monkey Vero cells to IC50 for Trypanosoma cruzi Sylvio X-10 amastigotes. The series is classed as toxicity, cell-based. The note with it: read-out: Ratio IC50. In short, it runs like this: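 VERO cytotoxicity: cells exposed 48 h at 37 °C, 5% CO2 to serial dilutions from a maximum of 2000 μM (DMSO stocks; DMSO <0.1% control); growth inhibition read by MTT at 570 nm. Amastigote IC50: Sylvio X-10-infected VERO cells, five doses, infected cells counted among 300 (Giemsa), quadruplicate, three experiments, sigmoidal fit. SI = IC50 VERO / IC50 amastigote.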

Series [9] concerns Salmonella typhimurium. Description: Mutagenic activity in Salmonella typhimurium TA98 at 5 to 400 ug/plate by Ames test in presence of mouse liver S9 fraction. In kind it is toxicity, organism-based. The note with it: salmonella enterica subsp. enterica serovar typhimurium. In short, it runs like this: (§4)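 Ames plate-incorporation assay with S. typhimurium TA98 in Vogel-Bonner E minimal glucose agar. Toxicity toward the bacteria was checked first. DMSO solutions were run in triplicate at five consecutive third-dilutions, starting at the highest non-toxic dose. Positive controls were 4-nitro-o-phenylenediamine (20.0 μg/plate) and 2-aminofluorene (10.0 μg/plate); DMSO was the negative control. Revertants were counted manually. A compound was called mutagenic when revertants were at least twice the negative control at two or more consecutive doses.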

The nature of series [10]: Stability of the compound in eumulgin HRE 40, sodium oleate, soya phosphatidylcholine, cholesterol, and phosphate buffer at pH 7.4 at 4 degC. The series is classed as physicochemical. In short, it runs like this: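 Storage stability of the compound in vehicle V2, a microemulsion of surfactant (Eumulgin HRE 40/sodium oleate/soya phosphatidylcholine, 10%), cholesterol oil phase (10%) and pH 7.4 phosphate buffer (80%), followed over 1 week at 4 °C.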

The test system of series [11] is Trypanosoma cruzi. In words: Antitrypanosomal activity against Trypanosoma cruzi CL Brener infected in BALB/c mouse assessed as peak of maximum parasitemia at 107 umol/kg/day, po for 14 days administered in saline and tween 80 measured up to 60 days relative to control. In kind it is functional. In short, it runs like this:
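Male BALB/c mice (30 days old, 25–30 g, SPF) were infected i.p. with 10³ blood trypomastigotes, n = 8/group. Daily oral gavage in saline/Tween 80 (4:1) ran for 14 days from day 6 post-infection; controls received vehicle only. Parasitemia was counted weekly in tail-vein blood by hemocytometer for 60 days, and survival was recorded.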

Series [12] concerns Trypanosoma cruzi. Description: Antitrypanosomal activity against Trypanosoma cruzi CL Brener infected in BALB/c mouse assessed as mouse survival at 107 umol/kg/day, po for 14 days administered in cholesterol/surfactant/phosphate buffer measured up to 60 days relative to control. In kind it is functional. In short, it runs like this:
as §1

Series [13] concerns Salmonella typhimurium. In words: Mutagenic activity in Salmonella typhimurium TA100 at 0.003 to 0.2 ug/plate by Ames test. In kind it is toxicity, organism-based. As to conditions: salmonella enterica subsp. enterica serovar typhimurium. In short, it runs like this: as §3
Series [14] concerns Salmonella typhimurium. In words: Mutagenic activity in Salmonella typhimurium TA98 at 5 to 400 ug/plate by Ames test. In kind it is toxicity, organism-based. The note with it: salmonella enterica subsp. enterica serovar typhimurium. In short, it runs like this: as §4
The nature of series [15]: Stability of the compound in aqueous solution assessed as compound remaining at 1 mM at pH 9 after 1 hr by TLC analysis. The series is classed as physicochemical. As to conditions: aqueous solution, pH 9; read-out: Stability. In short, it runs like this: as §2

Consider `Br.C=CCn1c(-c2ccc(Cl)cc2)cs\c1=N/N=C/C=C/c1ccco1.O`, for which the Stability entry in series [1] and in [10] was “Stable” each time. In addition, the survival at 214 µmol/kg with Trypanosoma cruzi [2] worked out at 100%. In addition, the Activity entry in the series on Salmonella typhimurium [3], in the series with Mus musculus, with Salmonella typhimurium [6], with Salmonella typhimurium [9], with Salmonella typhimurium [13] and in the series with Salmonella typhimurium [14] was “Non-toxic” each time. Further, in [4], the Ratio IC50 was more than 234. Further, the remaining at 1 h, 1000 µM in series [5] and in series [15] was more than 95% each time. Further, the IC50 in the series with Trypanosoma cruzi [7] came to 1.3 µM. For the same compound, in [8], the selectivity ratio was more than 1000. In addition, in the series on Trypanosoma cruzi [11], the Time is 26 days. The survival at 107 µmol/kg with Trypanosoma cruzi [12] was 100%.
